According to ChEMBL document CHEMBL1136377, “2,4-disubstituted pyrimidines: a novel class of KDR kinase inhibitors” (Bioorg Med Chem Lett, 2003):
Blank lines part the entries; values can stand above or below the compound they belong to.

Tests used:
[1] = biological target: T1, Vascular endothelial growth factor receptor (Homo sapiens, UniProt P17948+P35916+P35968); test: Inhibition of VEGFstimulated mitogenesis in human umbilical vein endothelial cells; assay type: functional, cell-based; details: endothelial cell
[2] = biological target: T2, Vascular endothelial growth factor receptor 2 (Homo sapiens, UniProt P35968); test: Biochemical inhibition of phosphorylation of a poly-Glu/Tyr (4:1) peptide substrate by isolated vascular endothelial growth factor receptor 2 (cloned and expressed as a GST-fusion protein).
[3] = biological target: T1, Vascular endothelial growth factor receptor; test: Inhibition of VEGFstimulated mitogenesis in human umbilical vein endothelial cells.; assay type: functional, cell-based; details: endothelial cell
[4] = biological target: VEGF-receptor 2 and Fibroblast growth factor receptor 1 (Homo sapiens) (UniProt P35968+P11362); test: Selectivity for VEGF-receptor 2 (KDR) over FGF-receptor 1; assay type: protein assay
[5] = biological target: VEGF-receptor 2 and Fibroblast growth factor receptor 2 (Homo sapiens) (UniProt P35968+P21802); test: Selectivity for VEGF-receptor 2 (KDR) over FGF-receptor 2; assay type: protein assay
[6] = biological target: Vascular endothelial growth factor receptor 1 and 2 (Flt-1 and KDR) (Homo sapiens) (UniProt P17948+P35968); test: Selectivity for VEGF-receptor 2 (KDR) over VEGF-receptor 1 (FLT-1); assay type: protein assay
Chain of Vascular endothelial growth factor receptor 1 and 2 (Flt-1 and KDR) (Homo sapiens) (P17948 whole entry, looked up): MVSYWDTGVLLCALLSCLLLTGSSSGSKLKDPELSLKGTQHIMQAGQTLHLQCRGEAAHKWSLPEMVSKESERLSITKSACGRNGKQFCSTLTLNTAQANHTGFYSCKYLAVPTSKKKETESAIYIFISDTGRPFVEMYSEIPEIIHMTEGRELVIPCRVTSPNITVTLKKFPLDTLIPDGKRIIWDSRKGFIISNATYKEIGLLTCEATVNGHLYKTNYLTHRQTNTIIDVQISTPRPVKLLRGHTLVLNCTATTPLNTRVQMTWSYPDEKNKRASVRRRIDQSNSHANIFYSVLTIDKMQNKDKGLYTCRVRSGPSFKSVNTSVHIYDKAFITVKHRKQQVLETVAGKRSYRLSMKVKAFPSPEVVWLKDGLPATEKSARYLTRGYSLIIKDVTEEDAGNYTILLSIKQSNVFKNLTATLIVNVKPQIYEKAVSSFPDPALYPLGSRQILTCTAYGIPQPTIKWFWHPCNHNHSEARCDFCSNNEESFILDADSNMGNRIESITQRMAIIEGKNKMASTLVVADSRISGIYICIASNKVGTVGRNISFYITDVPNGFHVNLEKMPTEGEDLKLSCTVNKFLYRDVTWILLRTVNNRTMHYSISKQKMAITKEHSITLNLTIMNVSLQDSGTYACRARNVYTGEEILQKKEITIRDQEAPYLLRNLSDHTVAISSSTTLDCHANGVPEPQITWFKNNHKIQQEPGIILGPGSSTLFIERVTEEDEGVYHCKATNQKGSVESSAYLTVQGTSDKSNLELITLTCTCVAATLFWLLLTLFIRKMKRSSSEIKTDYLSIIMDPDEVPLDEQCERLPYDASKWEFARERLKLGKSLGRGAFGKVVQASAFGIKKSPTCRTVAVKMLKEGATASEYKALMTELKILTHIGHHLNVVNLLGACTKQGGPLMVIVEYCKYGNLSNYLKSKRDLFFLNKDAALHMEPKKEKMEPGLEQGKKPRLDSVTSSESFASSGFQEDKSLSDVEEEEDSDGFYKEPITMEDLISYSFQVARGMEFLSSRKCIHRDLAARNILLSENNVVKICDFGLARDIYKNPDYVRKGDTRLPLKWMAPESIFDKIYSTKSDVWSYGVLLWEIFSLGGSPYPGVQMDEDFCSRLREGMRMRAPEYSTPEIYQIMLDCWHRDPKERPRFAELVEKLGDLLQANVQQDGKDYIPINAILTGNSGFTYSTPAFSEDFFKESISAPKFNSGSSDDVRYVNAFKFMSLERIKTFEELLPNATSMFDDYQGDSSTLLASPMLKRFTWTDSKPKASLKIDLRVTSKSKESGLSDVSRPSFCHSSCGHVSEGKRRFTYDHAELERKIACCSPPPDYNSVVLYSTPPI
Chain of Vascular endothelial growth factor receptor 1 and 2 (Flt-1 and KDR) (Homo sapiens) (P35968 whole entry, looked up): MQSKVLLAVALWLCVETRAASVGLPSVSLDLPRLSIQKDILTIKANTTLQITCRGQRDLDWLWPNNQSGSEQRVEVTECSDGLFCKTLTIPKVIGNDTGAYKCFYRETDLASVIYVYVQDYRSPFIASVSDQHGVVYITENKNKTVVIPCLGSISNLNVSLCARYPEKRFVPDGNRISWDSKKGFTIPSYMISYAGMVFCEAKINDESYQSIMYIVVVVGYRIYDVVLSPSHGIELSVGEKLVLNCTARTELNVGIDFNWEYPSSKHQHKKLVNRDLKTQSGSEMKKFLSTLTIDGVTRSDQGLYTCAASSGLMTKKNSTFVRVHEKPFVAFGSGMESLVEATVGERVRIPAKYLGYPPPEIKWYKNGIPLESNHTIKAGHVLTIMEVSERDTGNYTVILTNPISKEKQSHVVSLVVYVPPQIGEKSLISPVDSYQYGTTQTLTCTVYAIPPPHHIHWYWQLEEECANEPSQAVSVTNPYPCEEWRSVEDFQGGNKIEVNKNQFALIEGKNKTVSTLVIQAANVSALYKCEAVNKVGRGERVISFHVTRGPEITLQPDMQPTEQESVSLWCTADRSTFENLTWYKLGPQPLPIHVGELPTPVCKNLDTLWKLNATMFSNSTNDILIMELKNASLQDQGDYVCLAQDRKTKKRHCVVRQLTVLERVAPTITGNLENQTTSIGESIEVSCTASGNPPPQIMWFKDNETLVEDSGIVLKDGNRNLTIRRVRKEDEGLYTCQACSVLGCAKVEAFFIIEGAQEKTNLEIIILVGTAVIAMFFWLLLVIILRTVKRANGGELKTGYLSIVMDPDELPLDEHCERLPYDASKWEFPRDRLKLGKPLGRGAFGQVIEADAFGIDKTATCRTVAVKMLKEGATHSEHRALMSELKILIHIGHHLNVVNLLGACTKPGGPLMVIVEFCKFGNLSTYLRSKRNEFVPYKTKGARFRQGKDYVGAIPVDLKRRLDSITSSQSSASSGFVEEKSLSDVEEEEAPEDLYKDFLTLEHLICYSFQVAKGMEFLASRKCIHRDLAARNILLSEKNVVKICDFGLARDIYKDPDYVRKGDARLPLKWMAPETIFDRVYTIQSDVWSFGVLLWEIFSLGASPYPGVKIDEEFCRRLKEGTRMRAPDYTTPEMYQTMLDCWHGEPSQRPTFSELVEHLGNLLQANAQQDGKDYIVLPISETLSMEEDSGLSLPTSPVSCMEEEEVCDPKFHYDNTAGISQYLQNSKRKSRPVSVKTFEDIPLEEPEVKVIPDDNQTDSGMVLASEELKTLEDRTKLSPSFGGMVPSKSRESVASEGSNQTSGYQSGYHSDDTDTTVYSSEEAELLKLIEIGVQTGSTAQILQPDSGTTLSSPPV

[7] = biological target: Vascular endothelial growth factor receptor 2 and 3 (KDR and Flt-4) (Homo sapiens) (UniProt P35916+P35968); test: Selectivity for VEGF-receptor 2 (KDR) over VEGF-receptor 3 (FLT-4); assay type: protein assay
[8] = biological target: VEGF-receptor 2 and PDGF-receptor beta (KDR and PDGFR beta) (Homo sapiens) (UniProt P09619+P35968); test: Selectivity for VEGF-receptor 2 (KDR) over PDGF-receptor beta; assay type: protein assay
[9] = biological target: VEGF-receptor 2 and tyrosine-protein kinase SRC (Homo sapiens) (UniProt P12931+P35968); test: Selectivity for VEGF-receptor (KDR) over c-SRC; assay type: protein assay
Chain of VEGF-receptor 2 and tyrosine-protein kinase SRC (Homo sapiens) (P12931 whole entry, looked up, the tested form may be a part): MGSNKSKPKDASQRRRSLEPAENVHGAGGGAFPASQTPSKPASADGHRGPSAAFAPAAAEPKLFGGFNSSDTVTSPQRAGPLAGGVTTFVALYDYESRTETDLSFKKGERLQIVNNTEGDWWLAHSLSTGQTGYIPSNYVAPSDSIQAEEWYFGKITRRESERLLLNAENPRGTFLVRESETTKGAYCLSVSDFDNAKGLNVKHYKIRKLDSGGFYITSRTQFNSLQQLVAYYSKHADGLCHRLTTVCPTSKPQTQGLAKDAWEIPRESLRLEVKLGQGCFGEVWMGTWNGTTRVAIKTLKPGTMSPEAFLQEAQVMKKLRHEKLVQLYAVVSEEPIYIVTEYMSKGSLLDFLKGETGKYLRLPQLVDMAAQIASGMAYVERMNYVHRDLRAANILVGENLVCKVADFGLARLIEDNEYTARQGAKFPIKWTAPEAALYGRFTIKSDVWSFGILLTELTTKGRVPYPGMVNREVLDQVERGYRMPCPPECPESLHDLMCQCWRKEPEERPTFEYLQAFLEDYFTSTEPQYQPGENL
Chain of VEGF-receptor 2 and tyrosine-protein kinase SRC (Homo sapiens) (P35968 whole entry, looked up, the tested form may be a part): as the sequence (P35968 whole entry, looked up) above

[10] = biological target: T2, Vascular endothelial growth factor receptor 2; test: Biochemical inhibition of phosphorylation of a poly-Glu/Tyr (4:1) peptide substrate by isolated vascular endothelial growth factor receptor 2 (cloned and expressed as a GST-fusion protein)
[11] = biological target: T1, Vascular endothelial growth factor receptor; test: Inhibition of VEGF-stimulated mitogenesis in human umbilical vein endothelial cells at 500 nM; assay type: functional, cell-based; details: Endothelial cell
[12] = Volume distribution constant was determined; assay type: ADME, organism-based, Canis lupus familiaris; details: dog, in vivo; read-out: Vdss
[13] = Half life period was determined; assay type: ADME, organism-based, Canis lupus familiaris; details: dog, in vivo
[14] = Plasma clearance was determined; assay type: ADME, organism-based, Canis lupus familiaris; details: dog
[15] = Partition coefficient (logP); assay type: physicochemical; details: octanol/water
Summary of the method: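 Partition coefficient measured by HPLC analysis of an octanol/phosphate buffer (pH 7.4) system.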

IC50 [1]: 396 nM | IC50 [2]: 32 nM
Compound: CC(=O)N1CCN(Cc2cc(C)cc(Nc3nccc(-n4ccnc4-c4ccccc4)n3)c2)CC1

IC50 [2]: 6830 nM
Compound: c1ccc(-c2nccn2-c2ccnc(Nc3ccccn3)n2)cc1

IC50 [2]: 450 nM
Compound: Cc1cc(C)cc(Nc2nccc(-n3cc(C)nc3-c3ccccc3)n2)c1

IC50 [2]: 392 nM
Compound: COc1ccc(Nc2nccc(-n3ccnc3-c3ccccc3)n2)cc1

IC50 [2]: 3080 nM
Compound: Cc1ccccc1Nc1nccc(-n2ccnc2-c2ccccc2)n1

IC50 [1]: 22 nM | IC50 [2]: 5 nM
Compound: COc1cc(Nc2nccc(-n3ccnc3-c3ccccc3)n2)cc(OC)c1

IC50 [1]: 26 nM | IC50 [2]: 5 nM
Compound: Cc1cc(Nc2nccc(-n3ccnc3-c3ccccc3)n2)cc(C(F)(F)F)c1

IC50 [1]: 23 nM | IC50 [10]: 9 nM
Compound: Cc1cc(CO)cc(Nc2nccc(-n3ccnc3-c3ccccc3)n2)c1

inhibition [11]: 8% | IC50 [2]: 105 nM | Selectivity [4]: 295 | Selectivity [6]: 13 | Selectivity [7]: 5 | Selectivity [9]: 11
Compound: c1ccc(Nc2nccc(-n3ccnc3-c3ccccc3)n2)cc1

IC50 [2]: 340 nM
Compound: c1ccc(-c2nccn2-c2ccnc(Nc3cccnc3)n2)cc1

The remaining lines, values behind:

Compound: FC(F)(F)c1cccc(Nc2nccc(-n3ccnc3-c3ccccc3)n2)c1
IC50 [1]: 303 nM | IC50 [2]: 10 nM

Compound: Cc1cccc(Nc2nccc(-n3ccnc3-c3ccccc3)n2)c1
IC50 [3]: 151 nM | IC50 [2]: 18 nM | Selectivity [4]: 1020 | Selectivity [5]: 686 | Selectivity [6]: 103 | Selectivity [7]: 13 | Selectivity [8]: 22 | Selectivity [9]: 11

Compound: COc1cccc(Nc2nccc(-n3ccnc3-c3ccccc3)n2)c1
IC50 [1]: 88 nM | IC50 [2]: 20 nM

Compound: [O-][n+]1cccc(Nc2nccc(-n3ccnc3-c3ccccc3)n2)c1
IC50 [2]: 3570 nM

Compound: Cc1cc(C)cc(Nc2cc(-n3ccnc3-c3ccccc3)ccn2)c1
IC50 [2]: 892 nM

Compound: Clc1cc(Cl)cc(Nc2nccc(-n3ccnc3-c3ccccc3)n2)c1
IC50 [2]: 26 nM

Compound: COc1cc(Nc2nccc(-n3ccnc3-c3ccccc3)n2)cc(C(F)(F)F)c1
IC50 [2]: 19000 nM

Compound: Cc1cc(C)cc(Nc2cc(-n3ccnc3-c3ccccc3)ncn2)c1
IC50 [2]: 1810 nM

Compound: Clc1cccc(Nc2nccc(-n3ccnc3-c3ccccc3)n2)c1
IC50 [2]: 25 nM

Compound: c1ccc(-c2nccn2-c2ccnc(Nc3ccncc3)n2)cc1
IC50 [2]: 273 nM

Compound: COc1ccccc1Nc1nccc(-n2ccnc2-c2ccccc2)n1
IC50 [2]: 289 nM

Compound: Cc1cc(C)cc(Nc2nccc(-n3ccnc3-c3ccccc3)n2)c1
Vd [12]: 1.11 L/kg | half-life [13]: 42.6 min | clearance [14]: 30.1 mL/min/kg | logP [15]: 3.74 | IC50 [3]: 19 nM | IC50 [2]: 6 nM | Selectivity [4]: 606 | Selectivity [5]: 261 | Selectivity [6]: 30 | Selectivity [7]: 5 | Selectivity [8]: 6 | Selectivity [9]: 10

Compound: Cc1ccc(Nc2nccc(-n3ccnc3-c3ccccc3)n2)cc1
IC50 [2]: 279 nM

Compound: FC(F)(F)c1cc(Nc2nccc(-n3ccnc3-c3ccccc3)n2)cc(C(F)(F)F)c1
IC50 [2]: 77 nM
